Source: ChEMBL document CHEMBL4017507 (J Med Chem, 2017)

How the values were obtained:
[1] = system: Human betaherpesvirus 5; experiment: Antiviral activity against human cytomegalovirus AD-169 infected in human HEL cells assessed as inhibition of virus-induced cytopathic effect; format: functional, cell-based; conditions: Human betaherpesvirus 5, AD-169, HEL
Method in brief: (§1)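 Confluent HEL fibroblast monolayers were inoculated in 96-well plates with 100 CCID50 of virus in the presence of serially varied compound concentrations. Cytopathicity was scored once untreated infected controls reached full CPE.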

[2] = system: Human immunodeficiency virus 1; experiment: Antiviral activity against HIV1 X4LAI.04 infected in human MT4 cells assessed as decrease in viral replication by p24gag-based luminex assay; format: functional, cell-based; conditions: Human immunodeficiency virus 1, X4LAI.04, MT4
Method in brief: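 10^6 MT-4 cells were infected with HIV-1 X4LAI.04 (7 ng p24) for 2 h at 37 °C, then washed with PBS and resuspended. Compounds were added and cultures were kept 3 days at 37 °C. Supernatant p24 was measured by bead-based Luminex. Inhibition was calculated as (1 − p24 treated/p24 untreated) × 100, and EC50 was derived from it.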

[3] = system: MT4; experiment: Cytotoxicity against human MT4 cells assessed as reduction in cell viability by cell counting method; format: cell-based
Method in brief: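 MT-4 cultures, untreated or treated, were assessed with an automated cell counter using propidium iodide staining to enumerate total and dead cells.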

[4] = system: Human alphaherpesvirus 1; experiment: Antiviral activity against Herpes simplex virus 1 KOS infected in human HEL cells assessed as inhibition of virus-induced cytopathic effect; format: functional, cell-based; conditions: Human alphaherpesvirus 1, KOS; method in brief: as §1
[5] = system: Human alphaherpesvirus 2; experiment: Antiviral activity against Herpes simplex virus 2 G infected in human HEL cells assessed as inhibition of virus-induced cytopathic effect; format: functional, cell-based; conditions: Human alphaherpesvirus 2, strain G; method in brief: as §1
[6] = system: Human alphaherpesvirus 1; experiment: Antiviral activity against ACV-resistant thymidine kinase deficient Herpes simplex virus 1 KOS infected in human HEL cells assessed as inhibition of virus-induced cytopathic effect; format: functional, cell-based; conditions: Human alphaherpesvirus 1, KOS; method in brief: as §1
[7] = Cytotoxicity against human HEL cells assessed as alteration to cell morphology by microscopic analysis; format: cell-based
Method in brief: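 Minimal cytotoxic concentration is the compound concentration giving a microscopically visible alteration of HEL cell morphology, scored in the antiviral assay cultures.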

[8] = system: Human betaherpesvirus 5; experiment: Antiviral activity against human cytomegalovirus Davis infected in human HEL cells assessed as inhibition of virus-induced cytopathic effect; format: functional, cell-based; conditions: Human betaherpesvirus 5, Davis; method in brief: as §1
[9] = system: Human alphaherpesvirus 3; experiment: Antiviral activity against Varicella-Zoster virus OKA infected in human HEL cells assessed as inhibition of virus-induced cytopathic effect; format: functional, cell-based; conditions: Human alphaherpesvirus 3, strain Oka vaccine
Method in brief: (§2)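 Confluent HEL fibroblast cultures were inoculated with 20 PFU of VZV in the presence of varying compound concentrations. Plaque formation was recorded once untreated infected controls reached completion.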

[10] = system: Human alphaherpesvirus 3; experiment: Antiviral activity against thymidine kinase deficient Varicella-Zoster virus 07-1 infected in human HEL cells assessed as inhibition of virus-induced cytopathic effect; format: functional, cell-based; conditions: Human alphaherpesvirus 3, 07-1, HEL; method in brief: as §2
[11] = system: HEL; experiment: Cytotoxicity against human HEL cells assessed as cell growth inhibition by cell counting method; format: cell-based
[12] = system: CCRF-CEM; experiment: Cytostatic activity human CEM cells assessed as reduction in cell viability after 72 hrs by cell counting method; format: cell-based; conditions: ccrf-cem, 72 h
Method in brief: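 (5–7.5) × 10^? CEM cells per well were grown with compound for 72 h at 37 °C under humidified CO2. Cells were counted in a Coulter counter.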

SMILES	EC50 [1]	EC50 [2]	IC50 [3]	EC50 [4]	EC50 [5]	EC50 [6]	MCC [7]	EC50 [8]	EC50 [9]	EC50 [10]	CC50 [11]	CC50 [12]
C[C@H](NP(=O)(OCC(CO)OCn1cnc2c(=O)[nH]c(N)nc21)Oc1ccccc1)C(=O)OCc1ccccc1 (stereo partly drawn)	7.9 µM	17 µM	20 µM	0.6 µM	3 µM	3 µM	> 100 µM	5 µM	7.3 µM	3.2 µM	≥ 81 µM	
C[C@H](NP(=O)(OCC(CCn1cnc2c(=O)[nH]c(N)nc21)COP(=O)(N[C@@H](C)C(=O)OCc1ccccc1)Oc1cccc2ccccc12)Oc1cccc2ccccc12)C(=O)OCc1ccccc1 (stereo partly drawn)	> 50 µM			> 100 µM	> 100 µM	> 100 µM	50 to 100 µM	> 50 µM	13.5 µM	> 50 µM	> 100 µM	> 10 µM
C[C@H](NP(=O)(OCC(CCn1cnc2c(=O)[nH]c(/N=C/N(C)C)nc21)COP(=O)(N[C@@H](C)C(=O)OCc1ccccc1)Oc1cccc2ccccc12)Oc1cccc2ccccc12)C(=O)OCc1ccccc1 (stereo partly drawn)	> 20 µM	3.2 µM	4 µM	> 100 µM	> 100 µM	> 100 µM	50 to 100 µM	> 20 µM	8.8 µM	11.7 µM	19 µM	19 µM
CC(C)OC(=O)[C@H](C)NP(=O)(OCC(COP(=O)(N[C@@H](C)C(=O)OC(C)C)Oc1cccc2ccccc12)OCn1cnc2c(=O)[nH]c(N)nc21)Oc1cccc2ccccc12 (stereo partly drawn)	16.3 µM	8.5 µM	6 µM	1.2 µM	1.4 µM	≥ 73 µM	≥ 100 µM	2.7 µM	4.2 µM	1.1 µM	> 50 µM	> 100 µM
C[C@H](NP(=O)(OCC(COP(=O)(N[C@@H](C)C(=O)OCc1ccccc1)Oc1ccccc1)OCn1cnc2c(=O)[nH]c(N)nc21)Oc1ccccc1)C(=O)OCc1ccccc1 (stereo partly drawn)	44.7 µM	30 µM	> 150 µM	3 µM	2.5 µM	14.5 µM	> 100 µM		23.3 µM	21.3 µM	> 100 µM	159 µM
CC(C)(NP(=O)(OCC(COP(=O)(NC(C)(C)C(=O)OCc1ccccc1)Oc1cccc2ccccc12)OCn1cnc2c(=O)[nH]c(N)nc21)Oc1cccc2ccccc12)C(=O)OCc1ccccc1 (stereo not drawn)	≥ 44.9 µM	> 150 µM	> 150 µM	0.3 µM	0.9 µM	1.6 µM	50 to 100 µM	50 µM	13.6 µM	7.2 µM	> 100 µM	> 20 µM
CC(C)(NP(=O)(OCC(COP(=O)(NC(C)(C)C(=O)OCc1ccccc1)Oc1ccccc1)OCn1cnc2c(=O)[nH]c(N)nc21)Oc1ccccc1)C(=O)OCc1ccccc1 (stereo not drawn)	50 µM	10 µM	13 µM	1.5 µM	2.5 µM	1.5 µM	> 50 µM	23.6 µM	21.7 µM	8.3 µM	82 µM	47 µM
CC(C)(NP(=O)(OCC(CO)OCn1cnc2c(=O)[nH]c(N)nc21)Oc1cccc2ccccc12)C(=O)OCc1ccccc1 (stereo not drawn)	6.6 µM	10 µM	26 µM	0.6 µM	0.85 µM	1.4 µM	50 to 100 µM	4.9 µM	13 µM	> 50 µM	> 100 µM	> 100 µM
CC(C)(NP(=O)(OCC(CO)OCn1cnc2c(=O)[nH]c(N)nc21)Oc1ccccc1)C(=O)OCc1ccccc1 (stereo not drawn)	38.6 µM	> 150 µM	> 150 µM	0.09 µM	0.3 µM	0.15 µM	50 to 100 µM	15.8 µM	7.3 µM	3.3 µM	> 100 µM	> 100 µM
CC(C)(NP(=O)(OCC(CO)CCn1cnc2c(=O)[nH]c(N)nc21)Oc1cccc2ccccc12)C(=O)OCc1ccccc1 (stereo not drawn)	> 50 µM	95 µM	100 µM	75 µM	52 µM	> 100 µM	50 to 100 µM	> 50 µM	20.9 µM	> 50 µM	> 100 µM	
C[C@H](NP(=O)(OCC(COP(=O)(N[C@@H](C)C(=O)OCc1ccccc1)Oc1cccc2ccccc12)OCn1cnc2c(=O)[nH]c(N)nc21)Oc1cccc2ccccc12)C(=O)OCc1ccccc1 (stereo partly drawn)	27.4 µM		> 150 µM	1.3 µM	2.5 µM	2.5 µM	50 to 100 µM	11.2 µM	6.2 µM	4.1 µM	> 100 µM	
C[C@H](NP(=O)(OCC(CCn1cnc2c(=O)[nH]c(/N=C/N(C)C)nc21)COP(=O)(N[C@@H](C)C(=O)OCc1ccccc1)Oc1ccccc1)Oc1ccccc1)C(=O)OCc1ccccc1 (stereo partly drawn)	> 50 µM	9 µM	10 µM	> 100 µM	> 100 µM	> 100 µM	50 to 100 µM	> 50 µM	29.8 µM	28.6 µM	47 µM	21 µM
Nc1nc2c(ncn2COCCO)c(=O)[nH]1 [ACYCLOVIR]											787 µM	
